From PubChem BioAssay
Activity calls are given as the source filed them.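 How the source made its calls: active means calcium signal cut by more than 3 SD below the full-agonist control yet still positive, in both repeats and the earlier primary screen; inactive means the rest.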

Each compound was assayed against Short transient receptor potential channel 4 (Mus musculus) (UniProt Q9QUQ5) (assay: blockers of DAMGO-evoked TRPC4 calcium flux – cell-based, Fluo4, HEK293 TRPC4beta/mu-opioid, confirmation (AID 2636)). Conditions: at 10 µM.
Procedure, shortened: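 Test system – HEK293 cells stably co-expressing mouse TRPC4beta and mu-opioid receptor · Reagent – DAMGO agonist, submaximal followed by maximal addition · Technique – Fluo4 calcium flux fluorescence, kinetic read · Control set – no-compound wells and DAMGO maximal-stimulus wells · Doses – single final compound concentration of 10 µM · Timing – compound pre-incubation 110 s before DAMGO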

Short transient receptor potential channel 4 (Mus musculus), sequence (Q9QUQ5 whole entry, looked up): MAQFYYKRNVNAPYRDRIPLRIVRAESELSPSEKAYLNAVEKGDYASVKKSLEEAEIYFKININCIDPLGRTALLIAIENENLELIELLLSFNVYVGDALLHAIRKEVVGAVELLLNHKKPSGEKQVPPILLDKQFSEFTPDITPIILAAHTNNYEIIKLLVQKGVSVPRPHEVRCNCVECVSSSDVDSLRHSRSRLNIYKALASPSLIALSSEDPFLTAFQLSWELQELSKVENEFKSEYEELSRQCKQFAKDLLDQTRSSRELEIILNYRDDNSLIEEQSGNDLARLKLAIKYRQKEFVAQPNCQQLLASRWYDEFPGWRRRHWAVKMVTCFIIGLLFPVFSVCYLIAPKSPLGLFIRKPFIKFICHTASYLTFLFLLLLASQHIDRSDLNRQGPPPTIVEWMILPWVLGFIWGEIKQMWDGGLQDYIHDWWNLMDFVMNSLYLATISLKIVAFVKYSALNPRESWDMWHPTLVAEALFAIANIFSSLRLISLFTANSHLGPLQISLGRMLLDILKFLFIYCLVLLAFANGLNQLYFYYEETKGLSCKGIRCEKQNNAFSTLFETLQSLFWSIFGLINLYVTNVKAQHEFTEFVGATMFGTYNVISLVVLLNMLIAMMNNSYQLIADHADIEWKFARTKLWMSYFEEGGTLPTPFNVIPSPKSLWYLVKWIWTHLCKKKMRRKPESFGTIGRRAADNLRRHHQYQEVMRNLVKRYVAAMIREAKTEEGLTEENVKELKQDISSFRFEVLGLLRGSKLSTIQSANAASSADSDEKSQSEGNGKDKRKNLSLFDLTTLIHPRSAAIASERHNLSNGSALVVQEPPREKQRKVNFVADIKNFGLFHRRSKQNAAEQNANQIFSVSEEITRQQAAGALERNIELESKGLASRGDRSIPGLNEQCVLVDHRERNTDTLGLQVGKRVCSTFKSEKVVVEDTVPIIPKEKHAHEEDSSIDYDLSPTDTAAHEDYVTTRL

SMILES	outcome
O=C1/C(=C\c2cc(Cl)c(O)c(Cl)c2)SC(=S)N1Cc1ccccc1	inactive
COc1ccc(C(=O)NC(=S)NNC(=O)c2c(-c3ccccc3)noc2C)cc1	inactive
O=C(c1sc2ccccc2c1Cl)N(Cc1ccco1)C1CCS(=O)(=O)C1 (stereo not given)	inactive
Cc1cc(-c2ccc(C)c(S(=O)(=O)NCCCN(Cc3ccccc3)C(C)C)c2)on1	inactive
CCc1nc(NCCc2ccccn2)c2nnn(Cc3ccccc3F)c2n1	inactive
CN(C)CCCN(C(=O)c1ccc(S(=O)(=O)N2CCCc3ccccc32)cc1)c1nc2ccc(F)cc2s1	inactive
CSCCC(NS(=O)(=O)c1ccc2c(c1)c(=O)n(C)c(=O)n2C)C(=O)NC1CCN(Cc2ccccc2)CC1 (stereo not given)	inactive
CCC1(c2ccc(F)cc2)NC(=O)N(CC(=O)c2cc(C)n(C3CC3)c2C)C1=O (stereo not given)	inactive
CN(C)CCCN(C(=O)c1ccc(C(=O)c2ccccc2)cc1)c1nc2ccc(F)cc2s1	inactive
Cc1ccc(-n2cc(CNCC3CC(=O)N(C4CC4)C3)c(-c3cccc(C)c3)n2)cc1 (stereo not given)	inactive
CC1CCCN(CCCNC(=O)c2ccc3c(c2)N(Cc2ccccc2F)C(=O)c2ccccc2S3(=O)=O)C1 (stereo not given)	inactive
Cc1nc(/N=C(\N)NC(=O)NC2CCCCC2)nc2ccccc12	inactive
COc1ccc(C(CNC(=O)c2cccc(NS(=O)(=O)c3ccc(C)c(F)c3)c2)N(C)C)cc1 (stereo not given)	inactive
CCN1CCN(c2ccc(S(=O)(=O)N3CCCCC3)cc2NC(=O)COc2ccccc2)CC1	inactive
CCCN(CCC)CCCNC(=O)C1CCN(S(=O)(=O)c2cccc3nsnc23)CC1	inactive
